Reference: PMC3008344 (Molecular nutrition & food research, 2009)

What was measured:
PARP = assay: Western blot of PARP cleavage; assay type: cell-based, human; conditions: MDA-MB-231-GFP cells; for PARP cleavage: 5 days
Procedure, shortened: (§1)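 Whole-cell extracts came from the same 5-day-treated MDA-MB-231-GFP samples (2% FBS) used for annexin V analysis. Blots were incubated overnight at 4°C with primary antibody in 0.1% BSA/TBST against PARP (cleavage), Survivin, DR5 or GAPDH. After TBST washes they were probed with HRP-conjugated secondary antibody.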

[1] = system: MDA-MB-231-GFP tumor tissue; assay: Tumor immunohistochemistry: TUNEL apoptosis; assay type: in vivo, Nu/Nu female BALB/c mice; conditions: tumor tissue from 5 mice/group, 500 mg/kg diet
Procedure, shortened: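 Xenografts came from female Nu/Nu BALB/c mice carrying s.c. MDA-MB-231-GFP tumours in matrigel. From ~25 mm3, mice were fed for 24 days a tocopherol-stripped AIN-76A basal diet (33 IU all-rac-α-tocopherol acetate/kg) with or without 500 mg/kg test vitamin E form. TUNEL (ApopTag) staining was done on deparaffinised 5 μm sections of formalin-fixed tumours. Brown nuclei were scored in 15 fields (400×) per tumour, 5 mice/group; Mann-Whitney test.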

[2] = system: MDA-MB-231-GFP tumor tissue; assay: Tumor immunohistochemistry: Ki-67 proliferation; assay type: in vivo, Nu/Nu female BALB/c mice; conditions: tumor tissue from 5 mice/group, 500 mg/kg diet
Procedure, shortened: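 Female Nu/Nu BALB/c mice (6 weeks) received 2 × 10^6 MDA-MB-231-GFP cells s.c. (inguinal) in 50% matrigel. At ~25 mm3 they were randomised (10/group) to tocopherol-stripped AIN-76A diet with 33 IU all-rac-α-tocopherol acetate/kg, ± test form at 500 mg/kg, for 24 days. Formalin-fixed tumours were cut into 5 μm sections and stained for Ki-67. Positive cells were counted in 5 fields (400×) per tumour, 5 mice/group; Mann-Whitney test.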

[3] = system: MDA-MB-231-GFP human breast cancer cells; assay: Visible lung metastases counted at sacrifice; assay type: in vivo, Nu/Nu female BALB/c mice; conditions: 500 mg/kg diet each, control 70%
[4] = system: BALB/c 66cl-4-GFP mouse mammary cancer cells; conditions: formulated in liposomes, oral gavage, BALB/c 66cl-4-GFP cells; cited from earlier work
Survivin = assay: Western blot of Survivin protein expression; assay type: cell-based, human; conditions: MDA-MB-231-GFP cells; for Survivin protein expression: 5 days
Procedure, shortened: as §1

[5] = system: MDA-MB-231-GFP human breast cancer cells; assay: Colony formation assay; assay type: cell-based; conditions: for IC50: Homo sapiens, 240 h, read-out: IC50 for inhibition of colony formation; for Effect on colony formation: MDA-MB-231-GFP cells, 10 days, 10–40 μM range tested
Procedure, shortened: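 MDA-MB-231-GFP cells were seeded at 1000 per 100 mm plate in 2% FBS medium and grown 3 days to form small colonies. They were then treated 10 days with test compound at 10–40 μM (positive control 5–15 μM) or DMSO/ethanol (1:4) vehicle. Colonies were methanol-fixed, stained with 0.1% methylene blue and counted by image analysis. Survival (%) = colonies treated/control × 100. IC50 came from survival curves; mean ± SD, ≥2 experiments.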

DR5 = assay: Western blot of DR5 protein expression; assay type: cell-based, human; conditions: MDA-MB-231-GFP cells; for DR5 protein expression: 5 days
[6] = system: MDA-MB-231-GFP human breast cancer cells; assay: Annexin V-PE apoptosis assay; assay type: cell-based; conditions: MDA-MB-231-GFP cells; for Induction of apoptosis (annexin V-PE positive cells): 5 day treatments
[7] = system: human MDA-MB-231 breast cancer cells; conditions: supplemented in the diet, MDA-MB-231 cells; cited from earlier work

IC50 [5] | Compound | PARP cleavage (PARP) | Increase of TUNEL positive cells in tumor in comparison to control group [1] | Decrease of Ki-67 positive cells in tumor in comparison to control group [2] | Incidence of visible lung metastases [3] | Tumor growth in syngeneic mouse model [4] | Survivin protein expression (Survivin) | DR5 protein expression (DR5) | Induction of apoptosis (annexin V-PE positive cells) [6] | Tumor burden in xenograft model [7] | Effect on colony formation [5] | Effect of αT co-treatment on γT- and α-TEA-induced cleavage of PARP (PARP) | Effect of αT co-treatment on γT- and α-TEA-induced downregulation of Survivin (Survivin) | Effect of αT co-treatment on γT- and α-TEA-induced upregulation of DR5 (DR5) | Block of α-TEA-induced apoptosis by αT ([6]; 10 μM αT plus 10 μM α-TEA, 5 days) | Block of γT-induced apoptosis by αT ([6]; 10 μM αT plus 40 μM γT, 5 days)
11.8 µM | Cc1c(O)cc2c(c1C)O[C@](C)(CCC[C@H](C)CCC[C@H](C)CCCC(C)C)CC2 [γT, RRR-γ-tocopherol] | PARP cleavage | 1.9 fold | no significant difference | 30% | suppressed tumor growth | downregulation of anti-apoptotic Survivin | upregulation of pro-apoptotic death receptor DR5 | induced dose-dependent apoptosis | – | – | – | – | – | – | –
– | Cc1c(C)c2c(c(C)c1O)CCC(C)(CCCC(C)CCCC(C)CCCC(C)C)O2 (racemic) [all-rac-αT, all-racemic-α-tocopherol] | did not cause cleavage of PARP | 2.1 fold | 23% | 30% | suppressed tumor growth | did not downregulate Survivin | induced an increase in DR5 protein expression | – | reduced tumor burden | no inhibitory effect | – | – | – | – | –
4.8 µM | Cc1c(C)c2c(c(C)c1OCC(=O)O)CC[C@@](C)(CCC[C@H](C)CCC[C@H](C)CCCC(C)C)O2 [α-TEA, RRR-α-tocopherol ether-linked acetic acid analog] | PARP cleavage | 2.1 fold | 39% | 30% | suppressed tumor growth | downregulation of anti-apoptotic Survivin | upregulation of pro-apoptotic death receptor DR5 | induced dose-dependent apoptosis | – | – | – | – | – | – | –
– | Cc1c(C)c2c(c(C)c1O)CC[C@@](C)(CCC[C@H](C)CCC[C@H](C)CCCC(C)C)O2 [αT, RRR-α-tocopherol] | did not cause cleavage of PARP | but not in the αT or αT + γT groups | but not αT or αT + γT groups | 60% | – | did not downregulate Survivin | induced an increase in DR5 protein expression | – | – | no inhibitory effect | blocked | blocked | blocked | 70% | 60%
